We go through seven compounds from ChEMBL document CHEMBL2424622, “Development of amino-pyrimidine inhibitors of c-Jun N-terminal kinase (JNK): kinase profiling guided optimization of a 1,2,3-benzotriazole lead” (Bioorg Med Chem Lett, 2013).

In assay [1] the target is T1, MAP kinase-activated protein kinase 5 (Homo sapiens) (UniProt Q8IW41).
T1 sequence (whole entry): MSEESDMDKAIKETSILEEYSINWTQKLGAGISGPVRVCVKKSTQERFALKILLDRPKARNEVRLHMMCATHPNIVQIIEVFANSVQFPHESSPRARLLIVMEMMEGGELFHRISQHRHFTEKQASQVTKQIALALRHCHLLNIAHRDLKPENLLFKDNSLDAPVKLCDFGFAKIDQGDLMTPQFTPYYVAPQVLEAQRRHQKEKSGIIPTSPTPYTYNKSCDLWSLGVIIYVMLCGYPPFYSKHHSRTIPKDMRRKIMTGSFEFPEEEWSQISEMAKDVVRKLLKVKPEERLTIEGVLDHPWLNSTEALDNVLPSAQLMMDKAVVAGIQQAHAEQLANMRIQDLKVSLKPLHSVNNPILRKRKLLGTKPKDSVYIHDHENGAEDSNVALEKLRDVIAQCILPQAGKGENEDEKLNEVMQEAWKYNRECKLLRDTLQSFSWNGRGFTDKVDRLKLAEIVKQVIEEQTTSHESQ
Description: Competitive binding affinity to MAPKAPK5 (unknown origin) at 10 uM in presence of ATP relative to control.

The target of assay [2] is T2, Mitogen-activated protein kinase 15 (Homo sapiens) (UniProt Q8TD08).
T2 sequence (whole entry): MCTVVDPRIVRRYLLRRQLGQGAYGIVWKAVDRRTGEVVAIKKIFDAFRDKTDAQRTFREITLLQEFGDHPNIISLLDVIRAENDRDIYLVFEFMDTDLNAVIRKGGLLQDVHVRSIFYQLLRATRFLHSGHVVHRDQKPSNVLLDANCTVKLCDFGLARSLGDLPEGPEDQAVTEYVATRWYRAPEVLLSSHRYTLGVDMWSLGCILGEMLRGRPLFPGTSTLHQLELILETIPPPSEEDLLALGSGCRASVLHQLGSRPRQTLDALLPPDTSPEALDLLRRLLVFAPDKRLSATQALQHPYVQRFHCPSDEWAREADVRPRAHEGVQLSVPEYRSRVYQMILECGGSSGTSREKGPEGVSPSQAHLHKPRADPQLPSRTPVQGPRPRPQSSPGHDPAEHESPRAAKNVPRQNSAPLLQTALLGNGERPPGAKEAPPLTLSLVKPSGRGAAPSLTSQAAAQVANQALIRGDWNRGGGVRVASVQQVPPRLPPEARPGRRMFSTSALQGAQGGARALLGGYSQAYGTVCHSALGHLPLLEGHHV
Briefly: Competitive binding affinity to ERK8 (unknown origin) at 10 uM in presence of ATP relative to control.

The target in assay [3] is T3, Tyrosine-protein kinase ZAP-70 (Homo sapiens) (UniProt P43403).
T3 sequence (whole entry): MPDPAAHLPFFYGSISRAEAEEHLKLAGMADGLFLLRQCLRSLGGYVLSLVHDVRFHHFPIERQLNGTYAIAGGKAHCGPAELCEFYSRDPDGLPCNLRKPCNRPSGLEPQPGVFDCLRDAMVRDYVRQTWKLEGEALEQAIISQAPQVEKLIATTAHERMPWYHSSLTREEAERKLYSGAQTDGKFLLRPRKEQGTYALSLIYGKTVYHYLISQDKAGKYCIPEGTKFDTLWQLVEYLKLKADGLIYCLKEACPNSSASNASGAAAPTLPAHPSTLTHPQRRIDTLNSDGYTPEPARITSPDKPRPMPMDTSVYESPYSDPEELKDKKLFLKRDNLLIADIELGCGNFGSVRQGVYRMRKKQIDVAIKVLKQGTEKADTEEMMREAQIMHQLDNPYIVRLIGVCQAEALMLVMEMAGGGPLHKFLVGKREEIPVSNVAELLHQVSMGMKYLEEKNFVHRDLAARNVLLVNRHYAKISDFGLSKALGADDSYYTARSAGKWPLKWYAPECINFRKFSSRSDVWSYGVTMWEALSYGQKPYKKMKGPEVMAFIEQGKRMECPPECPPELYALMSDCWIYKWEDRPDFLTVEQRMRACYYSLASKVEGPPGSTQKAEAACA
Description: Competitive binding affinity to ZAP70 (unknown origin) at 10 uM in presence of ATP relative to control.

In assay [4] the target is Tyrosine-protein kinase receptor UFO (Homo sapiens) (UniProt P30530). Description: Competitive binding affinity to AXL (unknown origin) at 10 uM in presence of ATP relative to control.
Chain of Tyrosine-protein kinase receptor UFO (Homo sapiens) (P30530 whole entry): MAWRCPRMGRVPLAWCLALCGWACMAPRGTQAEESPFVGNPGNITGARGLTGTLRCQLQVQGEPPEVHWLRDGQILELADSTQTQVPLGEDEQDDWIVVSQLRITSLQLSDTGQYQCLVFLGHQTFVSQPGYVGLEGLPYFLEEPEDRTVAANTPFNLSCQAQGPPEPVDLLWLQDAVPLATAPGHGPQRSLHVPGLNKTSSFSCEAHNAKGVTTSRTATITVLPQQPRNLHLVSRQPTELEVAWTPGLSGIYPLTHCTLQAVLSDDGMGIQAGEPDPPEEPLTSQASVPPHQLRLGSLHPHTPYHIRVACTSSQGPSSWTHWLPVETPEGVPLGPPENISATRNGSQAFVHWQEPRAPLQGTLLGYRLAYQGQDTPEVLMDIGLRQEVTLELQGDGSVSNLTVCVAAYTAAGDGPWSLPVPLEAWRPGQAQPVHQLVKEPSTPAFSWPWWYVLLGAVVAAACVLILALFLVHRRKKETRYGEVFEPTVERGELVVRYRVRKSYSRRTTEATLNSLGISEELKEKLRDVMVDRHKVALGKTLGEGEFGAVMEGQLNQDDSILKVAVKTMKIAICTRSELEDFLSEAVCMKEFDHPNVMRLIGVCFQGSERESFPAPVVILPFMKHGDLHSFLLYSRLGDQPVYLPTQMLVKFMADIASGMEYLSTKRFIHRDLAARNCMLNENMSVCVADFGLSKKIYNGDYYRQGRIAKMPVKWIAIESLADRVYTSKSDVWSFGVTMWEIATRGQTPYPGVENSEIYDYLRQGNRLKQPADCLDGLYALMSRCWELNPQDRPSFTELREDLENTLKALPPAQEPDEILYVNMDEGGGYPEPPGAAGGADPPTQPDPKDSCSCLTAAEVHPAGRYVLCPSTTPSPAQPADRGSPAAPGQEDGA
In assay [5] the test system is Tyrosine-protein kinase ABL1 (Homo sapiens), P00519 [E255K]. Briefly: Competitive binding affinity to ABL1 E255K mutant (unknown origin) at 10 uM in presence of ATP relative to control.
Chain of Tyrosine-protein kinase ABL1 (Homo sapiens), P00519 [E255K] (P00519 whole entry E255K): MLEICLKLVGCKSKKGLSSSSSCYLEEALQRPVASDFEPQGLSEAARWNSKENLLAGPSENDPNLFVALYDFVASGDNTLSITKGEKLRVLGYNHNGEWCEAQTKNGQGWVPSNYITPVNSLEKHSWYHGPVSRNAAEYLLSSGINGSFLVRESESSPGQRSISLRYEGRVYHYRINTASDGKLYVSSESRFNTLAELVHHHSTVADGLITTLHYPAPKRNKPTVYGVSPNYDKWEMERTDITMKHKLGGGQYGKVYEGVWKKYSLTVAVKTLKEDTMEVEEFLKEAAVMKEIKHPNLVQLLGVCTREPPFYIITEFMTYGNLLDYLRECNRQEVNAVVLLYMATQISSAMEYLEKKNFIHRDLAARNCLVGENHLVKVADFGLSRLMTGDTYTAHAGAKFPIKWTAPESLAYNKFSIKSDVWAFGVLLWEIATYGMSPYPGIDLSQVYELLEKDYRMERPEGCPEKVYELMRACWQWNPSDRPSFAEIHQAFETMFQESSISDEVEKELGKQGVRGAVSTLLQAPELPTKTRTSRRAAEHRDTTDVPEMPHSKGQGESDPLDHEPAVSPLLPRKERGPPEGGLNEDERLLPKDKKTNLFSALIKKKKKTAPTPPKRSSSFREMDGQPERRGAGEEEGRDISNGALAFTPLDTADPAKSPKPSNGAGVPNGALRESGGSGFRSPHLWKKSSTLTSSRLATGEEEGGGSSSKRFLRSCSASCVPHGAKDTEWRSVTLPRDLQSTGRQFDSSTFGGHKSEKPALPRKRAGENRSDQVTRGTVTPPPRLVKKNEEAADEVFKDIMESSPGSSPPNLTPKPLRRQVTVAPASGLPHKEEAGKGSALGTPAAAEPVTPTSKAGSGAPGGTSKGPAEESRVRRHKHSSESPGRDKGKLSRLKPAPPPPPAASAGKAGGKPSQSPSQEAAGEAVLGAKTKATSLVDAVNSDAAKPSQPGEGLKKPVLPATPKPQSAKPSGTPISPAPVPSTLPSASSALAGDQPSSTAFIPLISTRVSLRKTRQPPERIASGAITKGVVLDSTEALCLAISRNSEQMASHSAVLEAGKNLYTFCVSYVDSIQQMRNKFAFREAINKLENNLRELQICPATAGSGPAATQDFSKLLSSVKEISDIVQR
Assay [6] addresses Serine/threonine-protein kinase SIK1 (Homo sapiens) (UniProt P57059). Description: Competitive binding affinity to SNF1LK (unknown origin) at 10 uM in presence of ATP relative to control.
Assay [7] addresses T4, Serine/threonine-protein kinase D2 (Homo sapiens) (UniProt Q9BZL6).
T4 sequence (whole entry): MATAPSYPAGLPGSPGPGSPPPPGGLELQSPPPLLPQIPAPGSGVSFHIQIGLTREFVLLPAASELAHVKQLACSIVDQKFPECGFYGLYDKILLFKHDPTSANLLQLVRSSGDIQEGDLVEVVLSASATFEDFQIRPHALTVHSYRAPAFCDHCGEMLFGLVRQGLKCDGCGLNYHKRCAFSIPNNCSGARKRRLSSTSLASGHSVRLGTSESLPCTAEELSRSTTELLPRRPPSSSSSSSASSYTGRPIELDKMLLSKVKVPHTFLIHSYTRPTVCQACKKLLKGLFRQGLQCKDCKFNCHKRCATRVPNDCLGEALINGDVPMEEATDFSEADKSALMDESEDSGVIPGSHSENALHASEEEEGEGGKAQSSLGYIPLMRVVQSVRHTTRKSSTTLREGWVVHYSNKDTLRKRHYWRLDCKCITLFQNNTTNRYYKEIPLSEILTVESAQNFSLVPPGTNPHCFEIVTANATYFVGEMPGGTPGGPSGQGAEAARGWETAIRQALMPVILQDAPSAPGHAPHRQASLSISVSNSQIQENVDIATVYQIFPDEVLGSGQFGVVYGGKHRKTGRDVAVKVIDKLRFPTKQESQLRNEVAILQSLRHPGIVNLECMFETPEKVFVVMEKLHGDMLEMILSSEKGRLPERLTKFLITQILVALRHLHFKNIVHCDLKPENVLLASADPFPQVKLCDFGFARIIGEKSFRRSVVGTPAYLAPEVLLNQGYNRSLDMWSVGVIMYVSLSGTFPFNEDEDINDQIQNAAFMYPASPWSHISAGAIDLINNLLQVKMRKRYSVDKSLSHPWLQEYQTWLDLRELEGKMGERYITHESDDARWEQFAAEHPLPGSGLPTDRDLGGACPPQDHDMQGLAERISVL
Briefly: Competitive binding affinity to PRKD2 (unknown origin) at 10 uM in presence of ATP relative to control.

In assay [8] the test system is HCT-116. Briefly: Cytotoxicity against human HCT116 cells assessed as cell viability by WST-1 reduction assay. Type of assay: cell-based. The essentials: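 Cytotoxicity was measured in an HCT-116 cell proliferation assay as reduction of WST-1 reagent. Values are the mean of at least three experiments.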
A general note: Formazan colour is commonly taken as a measure of viable cells.

Broadly, the inhibition is the relative decrease from the control value, in per cent. As a reminder, the IC50 is the concentration that inhibits the measured activity by half.

Chain of Serine/threonine-protein kinase SIK1 (Homo sapiens) (P57059 whole entry): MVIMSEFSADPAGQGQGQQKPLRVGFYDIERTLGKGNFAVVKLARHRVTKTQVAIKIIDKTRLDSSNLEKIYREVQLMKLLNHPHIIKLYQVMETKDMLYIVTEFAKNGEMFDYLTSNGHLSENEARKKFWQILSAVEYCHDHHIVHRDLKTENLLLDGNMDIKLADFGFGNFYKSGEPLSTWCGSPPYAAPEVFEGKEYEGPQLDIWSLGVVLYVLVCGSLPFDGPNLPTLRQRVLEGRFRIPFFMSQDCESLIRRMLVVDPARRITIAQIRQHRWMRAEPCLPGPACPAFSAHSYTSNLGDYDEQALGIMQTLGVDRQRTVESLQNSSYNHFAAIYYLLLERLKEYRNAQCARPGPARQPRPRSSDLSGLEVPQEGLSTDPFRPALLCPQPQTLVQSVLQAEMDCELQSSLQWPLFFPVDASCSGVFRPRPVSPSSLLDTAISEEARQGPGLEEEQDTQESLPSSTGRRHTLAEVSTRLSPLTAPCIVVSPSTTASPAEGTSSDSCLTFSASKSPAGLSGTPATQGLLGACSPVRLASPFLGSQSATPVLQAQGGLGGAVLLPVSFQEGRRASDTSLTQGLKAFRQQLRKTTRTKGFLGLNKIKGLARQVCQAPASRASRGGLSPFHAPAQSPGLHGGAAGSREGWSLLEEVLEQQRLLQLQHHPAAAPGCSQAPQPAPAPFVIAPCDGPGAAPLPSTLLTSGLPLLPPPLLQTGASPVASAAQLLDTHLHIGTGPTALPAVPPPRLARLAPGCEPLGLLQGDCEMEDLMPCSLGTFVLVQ

Turning to `O[C@H]1CC[C@H](Nc2nccc(-n3ccc4ccccc43)n2)CC1`, the inhibition in assay [1] is < 50%; in assay [2], 91%; in assay [3], < 50%; in assay [4], < 50%; in assay [5], < 50%; in assay [6], < 50%. The inhibition in assay [7] was determined as 88%.
For `O[C@H]1CC[C@H](Nc2nccc(-n3nnc4ccccc43)n2)CC1`, the inhibition in assay [1] is < 50%; in assay [2] it was 99%; in assay [3] it was < 50%; in assay [4], < 50%; in assay [5], < 50%; in assay [6], < 50%. Further, the inhibition in assay [7] was determined as 98%. The IC50 in assay [8] came to 1200 nM.
`CS(=O)(=O)CCCOc1cccc2c1ccn2-c1ccnc(N[C@H]2CC[C@H](C(=O)N3CCC(O)CC3)CC2)n1`: the inhibition in assay [2] is > 85%.
As to `O=C([C@H]1CC[C@H](Nc2nccc(-n3nnc4ccccc43)n2)CC1)N1CCOCC1`, the IC50 in assay [8] is 20000 nM.
With `O[C@H]1CC[C@H](Nc2nccc(-n3ncc4ccccc43)n2)CC1`, the inhibition was < 50% in assay [1]; 97% in assay [2]; < 50% in assay [3]; 93% in assay [4]; < 50% in assay [5]; < 50% in assay [6]. The inhibition in assay [7] stood at 91%.
As for `O[C@H]1CC[C@H](Nc2nccc(-c3n[nH]c4ccccc34)n2)CC1`, the inhibition was < 50% in assay [3], 100% in assay [4] and < 50% in assay [5].
For the compound `N[C@H]1CC[C@H](Nc2nccc(-n3nnc4ccccc43)n2)CC1`, the IC50 in assay [8] was found to be 770 nM.
